Results published in ChEMBL document CHEMBL3085664, “Structure-activity relationship of imidazopyridinium analogues as antagonists of neuropeptide s receptor” (J Med Chem, 2013).

What was measured:
[1] = tested on: Mus musculus; assay: Inhibition of NPS-induced hyperlocomotion in mouse at 50 mg/kg, ip after 90 mins; assay type: functional; details: 1.5 h, route intraperitoneal
[2] = Metabolic stability in mouse liver microsomes assessed as compound remaining after 60 mins in presence NADPH; assay type: ADME, Microsome; details: read-out: Stability
Method in brief: (§1)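 Compound was incubated with mouse liver microsomes, and percent parent remaining was determined at 15, 30 and 60 min. Values are means from a single experiment run in duplicate.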

[3] = biological target: T1, Neuropeptide S receptor (Homo sapiens, UniProt Q6W5P4); assay: Displacement of [125I]Tyr10-NPS from human neuropeptide S receptor expressed in CHO cells after 1.5 hrs by liquid scintillation counting; assay type: cell-based
T1 sequence (Q6W5P4 whole entry): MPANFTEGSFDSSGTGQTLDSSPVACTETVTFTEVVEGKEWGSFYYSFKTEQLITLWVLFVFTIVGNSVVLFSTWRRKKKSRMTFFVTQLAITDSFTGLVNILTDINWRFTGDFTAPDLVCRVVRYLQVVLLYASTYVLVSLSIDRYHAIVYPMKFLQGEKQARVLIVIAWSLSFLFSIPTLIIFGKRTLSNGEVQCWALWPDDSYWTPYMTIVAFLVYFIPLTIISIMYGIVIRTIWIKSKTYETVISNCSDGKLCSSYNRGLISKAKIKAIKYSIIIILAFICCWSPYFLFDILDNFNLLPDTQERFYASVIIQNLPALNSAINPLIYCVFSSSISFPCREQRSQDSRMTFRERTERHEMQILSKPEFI
Method in brief: (§2)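 Whole CHO cells stably expressing human NPSR at 90–95% confluency in 24-well plates. Cells were incubated with 0.15 nM [125I]Y10-NPS plus increasing compound or unlabeled NPS in DMEM/0.1% BSA, 20°C, 1.5 hr. Nonspecific binding was defined with 1 µM unlabeled human NPS. Cells were washed, lysed in 1 N NaOH and counted by liquid scintillation. IC50 from one experiment in duplicate.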

[4] = Metabolic stability in mouse liver microsomes assessed as compound remaining after 15 mins in presence NADPH; assay type: ADME, Microsome; details: read-out: Stability; method in brief: as §1
[5] = biological target: T1, Neuropeptide S receptor; assay: Displacement of [125I]Tyr10-NPS from neuropeptide S receptor (unknown origin); method in brief: as §2
[6] = biological target: T1, Neuropeptide S receptor; assay: Antagonist activity at neuropeptide S receptor (unknown origin) expressed in CHO cells assessed as inhibition of NPS-induced calcium mobilization after 10 mins by fluorescence assay; assay type: functional, cell-based; details: read-out: IC50
Method in brief: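 CHO-NPSR cells, 2000/well in 1536-well plates, incubated overnight, then loaded with no-wash calcium dye for 1 h at 37°C. Compound in DMSO was added for 10 min. Baseline fluorescence was recorded 6 s at 1 Hz, then EC80 NPS in stimulation buffer was added and recording continued 4 min at 1 Hz on a kinetic reader. IC50 is the mean with SD of two independent experiments in duplicate.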

[7] = Metabolic stability in mouse liver microsomes assessed as compound remaining after 60 mins in absence NADPH; assay type: ADME, Microsome; details: read-out: Stability; method in brief: as §1
[8] = Drug level in mouse brain after 2 hrs; assay type: ADME, tissue-based; details: read-out: Drug uptake
[9] = Metabolic stability in mouse liver microsomes assessed as compound remaining after 15 mins in absence NADPH; assay type: ADME, Microsome; details: read-out: Stability; method in brief: as §1
[10] = biological target: T1, Neuropeptide S receptor; assay: Antagonist activity at neuropeptide S receptor (unknown origin) expressed in CHO cells assessed as inhibition of NPS-induced ERK activation after 20 mins by HTRF assay; assay type: cell-based
[11] = Drug level in mouse brain after 15 mins; assay type: ADME, tissue-based; details: read-out: Drug uptake
[12] = Metabolic stability in mouse liver microsomes assessed as compound remaining after 30 mins in presence NADPH; assay type: ADME, Microsome; details: read-out: Stability; method in brief: as §1
[13] = Metabolic stability in mouse liver microsomes assessed as compound remaining after 30 mins in absence NADPH; assay type: ADME, Microsome; details: read-out: Stability; method in brief: as §1
[14] = biological target: T1, Neuropeptide S receptor; assay: Antagonist activity at neuropeptide S receptor (unknown origin) expressed in CHO cells assessed as cAMP level after 30 mins by […] assay; assay type: functional, cell-based; details: read-out: IC50
Method in brief: (§3)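 CHO cells stably expressing NPSR, 1800 cells/well in 1536-well format, seeded overnight at 37°C in medium without Geneticin. Stimulation buffer (PBS, 0.1% BSA, 0.05% Tween-20, 500µM Ro 20-1724, EC80 NPS) was added for 30 min at 37°C. cAMP was read by HTRF (d2-cAMP/cryptate anti-cAMP in lysis buffer, 30 min). IC50 is the mean with SD of two independent experiments, each run in duplicate.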

[15] = biological target: T1, Neuropeptide S receptor; assay: Antagonist activity at neuropeptide S receptor (unknown origin) assessed as intracellular calcium level by cell based assay; assay type: functional
Method in brief: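 CHO cells stably expressing NPSR were seeded at 2000 cells/well and incubated overnight at 37 °C, 5% CO2. They were loaded with no-wash calcium dye for 1 h, then preincubated with compound in DMSO for 10 min. Stimulation used NPS at EC80 in PBS/0.1% BSA/0.05% Tween-20 with 500 µM Ro 20-1724. Kinetic fluorescence was read at 1 Hz: 6 s baseline, then 4 min. IC50 is the mean ± SD of two independent experiments, each in duplicate.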

[16] = biological target: T1, Neuropeptide S receptor; assay: Antagonist activity at neuropeptide S receptor (unknown origin) assessed as cAMP level by cell based assay; assay type: functional; method in brief: as §3

## O=C(NCc1ccc(F)cc1)N1CCN2C(=O)OC(c3ccccc3)(c3ccccc3)C2C1 (stereo unspecified)
[1]
  inhibition in vivo at 50 mg/kg: 50%
[2]
  remaining at 1 h: 2%
[3]
  IC50: 25 nM
[4]
  remaining at 0.25 h: 29%
[5]
  IC50: 48 nM
[6]
  IC50: 420 nM
[7]
  remaining at 1 h: 101%
[8]
  concentration at 2 h: 2000 nM
[9]
  remaining at 0.25 h: 105%
[10]
  IC50: 14 nM
[11]
  concentration at 0.25 h: 6 µM
[12]
  remaining at 0.5 h: 9%
[13]
  remaining at 0.5 h: 96%
[14]
  IC50: 5.3 nM
[15]
  IC50: 28 nM
[16]
  IC50: 420 nM
